Measurements reported in ChEMBL document CHEMBL3217676, “Homodimers of the Antiviral Abacavir as Modulators of P-glycoprotein Transport in Cell Culture: Probing Tether Length” (Medchemcomm, 2013).

Assays:
[1] = target: T1, ATP-dependent translocase ABCB1 (Homo sapiens, UniProt P08183); test: Inhibition of P-gp overexpressed in human 12D7-MDR cells assessed as inhibition of NBD-Aba efflux after 30 mins by flow cytometry; type: cell-based; settings: for inhibition (INH): human, 0.5 h
In short: (§1)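 12D7-MDR cells (RPMI 1640, 10% FBS, 37 °C, 5% CO2), 125,000 in suspension in BME with calcein-AM 0.25 µM or NBD-Aba 5 µM final, plus increasing inhibitor concentrations, 30 min at 37 °C, DMSO held at 1%. Controls: GF120918 1 µM (positive), 1% DMSO (negative). Cells resuspended in ice-cold PBS pH 7.4; FL1 flow cytometry, 10,000 cells per point; IC50 from mean fluorescence.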

[2] = target: T1, ATP-dependent translocase ABCB1; test: Inhibition of P-gp in human MCF7/DX1 cells assessed as cellular accumulation of doxorubicin up to 100 uM after 30 mins by flow cytometry; type: cell-based; settings: mcf7/dx1, 0.5 h
In short: (§2)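 MCF-7/DX1 cells are maintained with 1 µM doxorubicin. 125,000 cells in BME, pretreated with substrate (BODIPY-prazosin 0.5 µM, NBD-Aba 5 µM or doxorubicin 3 µM final), then incubated with increasing inhibitor concentrations for 30 min at 37 °C in 1% DMSO. For doxorubicin, cells are re-pelleted and incubated a further 30 min in inhibitor-containing BME. Read-out: flow cytometry, FL1 for BODIPY-prazosin and NBD-Aba, FL2 (585/42) for doxorubicin; IC50 from mean fluorescence. GF120918 1 µM as positive control.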

[3] = target: T1, ATP-dependent translocase ABCB1; test: Inhibition of P-gp overexpressed in human 12D7-MDR cells assessed as inhibition of calcein-AM efflux after 30 mins by flow cytometry; type: cell-based; settings: for inhibition (INH): human, 0.5 h; in short: as §1
[4] = target: T1, ATP-dependent translocase ABCB1; test: Inhibition of P-gp in human MCF7/DX1 cells assessed as cellular accumulation of NBD-Aba up to 100 uM after 30 mins by flow cytometry; type: cell-based; settings: mcf7/dx1, 0.5 h; in short: as §2
[5] = target: T1, ATP-dependent translocase ABCB1; test: Inhibition of P-gp in human MCF7/DX1 cells assessed as cellular accumulation of [3H]-daunomycin up to 100 uM after 30 mins by scintillation counting analysis; type: cell-based; settings: mcf7/dx1, 40 min, in the assay text read “40 mins” for “30 mins”
In short: (§3)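 MCF-7/DX1 cells, 500,000 per well, seeded the day before and washed with ice-cold PBS. Incubated 40 min at 37 °C in BME with 5% calf serum, 0.25 µCi/mL [3H]-daunomycin and varying inhibitor concentrations; GF120918 1 µM as positive control. Cells washed, trypsinized 1 h at 37 °C, then scintillation counted. Counts normalized per 10,000 cells; IC50 from fitted concentration–response curves.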

[6] = target: T1, ATP-dependent translocase ABCB1; test: Inhibition of P-gp in human MCF7/DX1 cells assessed as cellular accumulation of BODIPY-prazosin up to 100 uM after 30 mins by flow cytometry; type: cell-based; settings: mcf7/dx1, 0.5 h; in short: as §2
[7] = target: T1, ATP-dependent translocase ABCB1; test: Inhibition of P-gp in human CMEC/D3 cells assessed as inhibition of NBD-Aba efflux after 30 mins by flow cytometry; type: cell-based
In short: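 hCMEC/D3 brain endothelial cells with endogenous P-gp, grown in supplemented EGM-2 on collagenated flasks. 125,000 cells in suspension in BME with NBD-Aba 5 µM final and increasing inhibitor concentrations, 30 min at 37 °C, 1% DMSO constant. GF120918 1 µM served as positive control. Cells resuspended in ice-cold PBS; FL1 flow cytometry on 10,000 cells; IC50 from mean fluorescence.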

[8] = target: T1, ATP-dependent translocase ABCB1; test: Inhibition of P-gp in human MCF7/DX1 cells assessed as cellular accumulation of [3H]-daunomycin after 30 mins by scintillation counting analysis; type: cell-based; settings: mcf7/dx1, 40 min, in the assay text read “40 mins” for “30 mins”; in short: as §3
[9] = target: T1, ATP-dependent translocase ABCB1; test: Inhibition of P-gp in human MCF7/DX1 cells assessed as cellular accumulation of NBD-Aba at 20 uM by confocal laser microscopy; type: cell-based; settings: mcf7/dx1, 20 µM
In short: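 Confocal microscopy of MCF-7/DX1 cells given NBD-Aba 5 µM, with or without inhibitor at 20 µM.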

[10] = target: T1, ATP-dependent translocase ABCB1; test: Inhibition of P-gp in human MCF7/DX1 cells assessed as cellular accumulation of BODIPY-prazosin after 30 mins by flow cytometry; type: cell-based; settings: mcf7/dx1, 0.5 h; in short: as §2
[11] = target: T1, ATP-dependent translocase ABCB1; test: Inhibition of P-gp in human MCF7/DX1 cells assessed as cellular accumulation of NBD-Aba after 30 mins by flow cytometry; type: cell-based; settings: mcf7/dx1, 0.5 h; in short: as §2
P-gp (ABCB1) = P-gp (ABCB1) (Homo sapiens, UniProt P08183); test: Ratio of inhibition of P-gp in human CMEC/D3 cells using NBD-Aba as substrate to inhibition of P-gp in human MCF7/DX1 cells using NBD-Aba as substrate; type: cell-based; settings: CMEC/D3 cells and MCF7/DX1 cells, probe NBD-Aba
[12] = target: T1, ATP-dependent translocase ABCB1; test: Inhibition of P-gp in human MCF7/DX1 cells assessed as cellular accumulation of doxorubicin after 30 mins by flow cytometry; type: cell-based; settings: mcf7/dx1, 0.5 h; in short: as §2
[13] = target: T1, ATP-dependent translocase ABCB1; test: Displacement of [125I]-iodoarylazidoprazosin from human P-gp expressed in baculovirus-infected insect Sf9 cells incubated for 10 mins followed by UV light illumination for 20 mins by autoradiography
In short: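 Crude membranes (25 µg) from Sf9 cells infected with BV-MDR1 expressing human P-gp (72 h at 27 °C). Incubated 10 min at room temperature in the dark in 50 mM Tris-HCl pH 7.5 with 1 mM DTT and protease inhibitors, with [125I]-IAAP (~2200 Ci/mmol) and increasing inhibitor, then photo-crosslinked. Controls: 2.5% DMSO or GF120918 10 µM. Autoradiography and densitometry; values as percent of DMSO control, IC50 fitted.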

[14] = target: T1, ATP-dependent translocase ABCB1; test: Ratio of inhibition of P-gp overexpressed in human 12D7-MDR cells using NBD-Aba as substrate to inhibition of P-gp in human MCF7/DX1 cells using NBD-Aba as substrate; type: cell-based

T1 sequence (P08183 whole entry): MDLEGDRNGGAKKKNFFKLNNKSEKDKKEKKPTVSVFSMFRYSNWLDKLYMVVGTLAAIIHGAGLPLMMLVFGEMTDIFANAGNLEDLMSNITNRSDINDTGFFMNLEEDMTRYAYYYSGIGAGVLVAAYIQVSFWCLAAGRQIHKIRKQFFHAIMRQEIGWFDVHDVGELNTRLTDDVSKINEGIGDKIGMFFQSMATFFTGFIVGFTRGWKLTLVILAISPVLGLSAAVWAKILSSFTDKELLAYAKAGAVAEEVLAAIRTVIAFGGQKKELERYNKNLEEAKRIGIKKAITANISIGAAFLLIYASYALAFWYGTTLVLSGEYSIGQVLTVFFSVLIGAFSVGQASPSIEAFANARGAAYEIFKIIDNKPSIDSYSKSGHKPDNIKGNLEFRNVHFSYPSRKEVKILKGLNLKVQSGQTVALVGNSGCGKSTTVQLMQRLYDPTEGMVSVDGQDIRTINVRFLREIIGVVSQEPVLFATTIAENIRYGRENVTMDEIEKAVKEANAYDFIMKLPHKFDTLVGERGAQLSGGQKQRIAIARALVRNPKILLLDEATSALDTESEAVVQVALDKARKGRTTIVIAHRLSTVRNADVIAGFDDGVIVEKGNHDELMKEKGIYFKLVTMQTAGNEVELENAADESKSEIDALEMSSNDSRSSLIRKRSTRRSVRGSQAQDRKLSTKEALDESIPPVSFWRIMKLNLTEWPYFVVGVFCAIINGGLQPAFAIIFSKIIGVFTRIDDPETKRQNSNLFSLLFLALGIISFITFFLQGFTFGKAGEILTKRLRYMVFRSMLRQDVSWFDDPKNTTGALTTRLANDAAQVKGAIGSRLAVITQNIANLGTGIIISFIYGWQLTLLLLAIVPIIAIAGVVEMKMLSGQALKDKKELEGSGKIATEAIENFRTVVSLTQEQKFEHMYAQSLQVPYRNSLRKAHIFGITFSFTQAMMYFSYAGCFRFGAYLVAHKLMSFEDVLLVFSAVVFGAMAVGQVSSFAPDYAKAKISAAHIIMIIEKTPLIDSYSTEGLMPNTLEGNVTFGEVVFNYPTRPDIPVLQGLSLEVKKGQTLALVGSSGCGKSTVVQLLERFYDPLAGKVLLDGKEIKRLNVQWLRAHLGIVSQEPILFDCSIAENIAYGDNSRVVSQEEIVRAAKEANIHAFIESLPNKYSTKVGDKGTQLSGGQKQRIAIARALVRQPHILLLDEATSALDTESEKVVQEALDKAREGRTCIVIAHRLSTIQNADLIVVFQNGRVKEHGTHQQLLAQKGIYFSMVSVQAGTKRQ
P-gp (ABCB1), sequence (P08183 whole entry): as above

SMILES	IC50 [1]	inhibition (INH) [2]	IC50 [3]	inhibition (INH) [4]	inhibition (INH) [5]	inhibition (INH) [6]	IC50 [7]	inhibition (INH) [3]	inhibition (INH) [1]	INH [8]	inhibition (INH) [9]	INH [10]	INH [11]	INH [12]	IC50 [13]	inhibition (INH) ([13]; human, sf9, 10 min)	Ratio [14]	selectivity ratio (P-gp (ABCB1))
Nc1nc(NC2CC2)c2ncn([C@H]3C=C[C@@H](CO)C3)c2n1 [ABACAVIR]	> 500000 nM	Not Active	> 500000 nM	Not Active	Not Active	Not Active	> 500000 nM											
Nc1nc(NC2CC2)c2ncn([C@H]3C=C[C@@H](COC(=O)CCCCCC(=O)OC[C@@H]4C=C[C@H](n5cnc6c(NC7CC7)nc(N)nc65)C4)C3)c2n1	10500 nM		7700 nM				4100 nM	Dose-dependent effect	Dose-dependent effect									
Nc1nc(NC2CC2)c2ncn([C@H]3C=C[C@@H](COC(=O)CCCCCCCCCCC(=O)OC[C@@H]4C=C[C@H](n5cnc6c(NC7CC7)nc(N)nc65)C4)C3)c2n1	1800 nM		1400 nM				1100 nM	Dose-dependent effect	Dose-dependent effect									

More lines, in order of falling IC50 [3], values ahead:

IC50 [1]	inhibition (INH) [2]	IC50 [3]	inhibition (INH) [4]	inhibition (INH) [5]	inhibition (INH) [6]	IC50 [7]	inhibition (INH) [3]	inhibition (INH) [1]	INH [8]	inhibition (INH) [9]	INH [10]	INH [11]	INH [12]	IC50 [13]	inhibition (INH) ([13]; human, sf9, 10 min)	Ratio [14]	SMILES	selectivity ratio (P-gp (ABCB1))
		50000 nM					Dose-dependent effect										Nc1nc(NC2CC2)c2ncn([C@H]3C=C[C@@H](COC(=O)CCC(=O)OC[C@@H]4C=C[C@H](n5cnc6c(NC7CC7)nc(N)nc65)C4)C3)c2n1	
2600 nM		2600 nM				3800 nM	Dose-dependent effect	Dose-dependent effect									Nc1nc(NC2CC2)c2ncn([C@H]3C=C[C@@H](COC(=O)CCCCCCCC(=O)OC[C@@H]4C=C[C@H](n5cnc6c(NC7CC7)nc(N)nc65)C4)C3)c2n1	
2100 nM		2300 nM				3600 nM	Dose-dependent effect	Dose-dependent effect	9.2 µM	Active	5.1 µM	11.8 µM	12.8 µM	240 nM	Dose-dependent effect	6	Nc1nc(NC2CC2)c2ncn([C@H]3C=C[C@@H](COC(=O)CCCCCCCCC(=O)OC[C@@H]4C=C[C@H](n5cnc6c(NC7CC7)nc(N)nc65)C4)C3)c2n1	3
